Published values pooled from the literature.
Protocols differ between the studies behind these lines.
Observed: metabolic stability
Host: human

COc1cc(-c2cc(C(C)=O)n3ccccc23)c(OC)cc1Cn1ccnc1 — scaled CLint (liver microsomes; pH 7.4): 15.6 mL/min/kg
CCONC(=O)N1CCC[C@H](C(=O)NCc2nc(-c3ccc(C#N)cc3)cs2)C1 — scaled CLint (liver microsomes; 0.5 µM): 11 mL/min/kg
CNS(=O)(=O)c1ccc(Nc2ncc(C(F)(F)F)c([C@H]3CC[C@](C)(O)CC3)n2)c(C)c1 — scaled CLint (liver microsomes; 1 µM): < 14 mL/min/kg
C[C@H]1[C@@H](C(=O)NCc2nc(-c3ccc(C#N)cc3)cs2)CCCN1C(=O)[C@H]1CCO1 — microsomal CLint (liver microsomes; 0.5 µM): 131 µL/min/mg
C[C@]1(O)CCCN(c2nc(Nc3ccc(S(=O)(=O)N[C@H]4CC[C@H](CN5CCN(c6ccc(C7CCC(=O)NC7=O)cc6F)CC5)CC4)cc3F)ncc2C(F)(F)F)C1 (stereo partly drawn) — scaled CLint (liver microsomes; 1 µM): < 14 mL/min/kg
CCOCC(=O)N1CCC[C@H](C(=O)NCc2nc(-c3ccc(C)nc3)cs2)C1 — scaled CLint (hepatocytes; 0.5 µM): 33 mL/min/kg
C[C@]1(O)CCCN(c2nc(Nc3ccc(S(=O)(=O)N[C@H]4CC[C@H](CN5CCN(c6ccc(C7CCC(=O)NC7=O)c(F)c6)CC5)CC4)cc3F)ncc2C(F)(F)F)C1 (stereo partly drawn) — scaled CLint (liver microsomes; 1 µM): < 14 mL/min/kg
CNC(C)(C)COCC(=O)N1CCC[C@H](C(=O)NCc2nc(-c3ccc(C(F)(F)F)cc3)cs2)C1 — microsomal CLint (liver microsomes; 0.5 µM): 12 µL/min/mg
CCCCN(CCCC)CCCOc1ccc2c(=O)c3c([nH]c2c1)CCCC3 — microsomal CLint (liver microsomes; 1 µM; pH 7.4): 91.8 µL/min/mg
Cc1cc(S(=O)(=O)N[C@H]2CC[C@H](CN3CCN(c4cccc(NC5CCC(=O)NC5=O)c4)CC3)CC2)ccc1Nc1ncc(C(F)(F)F)c(N2CCC[C@](C)(O)C2)n1 (stereo partly drawn) — scaled CLint (liver microsomes; 1 µM): < 14 mL/min/kg
CCCN(CCC)CCNc1ccc2c(=O)c3c([nH]c2c1)CCCC3 — microsomal CLint (liver microsomes; 1 µM; pH 7.4): 21.4 µL/min/mg
C=CCn1c(=O)c2cnc(Nc3ccc(N4CCN(C)CC4)cc3)nc2n1-c1cccc(C(C)(C)O)n1 — scaled CLint (liver microsomes): 77 mL/min/kg
CC(C)(N)COCC(=O)N1CCC[C@H](C(=O)NCc2nc(-c3ccc(C(F)(F)F)cc3)cs2)C1 — microsomal CLint (liver microsomes; 0.5 µM): < 3 µL/min/mg
O=c1c2cc(F)c(Oc3ccc(OC(F)(F)F)cc3)cc2[nH]c2cc(Cl)cc(F)c12 — microsomal CLint (liver microsomes; 1 µM; pH 7.4): 2.63 µL/min/mg
Cc1cc(S(=O)(=O)N[C@H]2CC[C@H](CN3CCN(c4ccc(NC5CCC(=O)NC5=O)cc4F)CC3)CC2)ccc1Nc1ncc(C(F)(F)F)c(N2CCC[C@](C)(O)C2)n1 (stereo partly drawn) — scaled CLint (liver microsomes; 1 µM): < 14 mL/min/kg
COCC(=O)N1CCC[C@H](C(=O)NCc2nc(-c3ccc(F)cc3)cs2)C1 — microsomal CLint (liver microsomes; 0.5 µM): 14 µL/min/mg
CCCN(CCC)CCOc1ccc2c(=O)c3c([nH]c2c1)CCCC3 — microsomal CLint (liver microsomes; 1 µM; pH 7.4): 17.5 µL/min/mg
C[C@H](O)c1cnc(NS(=O)(=O)c2ccc(C(F)(F)F)c(Cl)c2)nc1 — hepatocyte CLint (hepatocytes; 1 µM): < 3 µL/min/10⁶ cells
O=c1c2c([nH]c3cc(Oc4cccc(OC(F)(F)F)c4)ccc13)CCCC2 — microsomal CLint (liver microsomes; 1 µM; pH 7.4): 1.66 µL/min/mg
CNS(=O)(=O)c1ccc(Nc2ncc(C(F)(F)F)c(N3CCC(C)(O)CC3)n2)c(C)c1 — scaled CLint (liver microsomes; 1 µM): 48 mL/min/kg
O=c1c2ccc(OCc3ccc(C(F)(F)F)cc3)cc2[nH]c2cc(Cl)cc(F)c12 — microsomal CLint (liver microsomes; 1 µM; pH 7.4): 6.71 µL/min/mg
Cc1cc(S(=O)(=O)N[C@]2(C)C[C@@H](N3CCN(CC4CCN(c5ccc6c(c5F)n(C)c(=O)n6C5CCC(=O)NC5=O)CC4)CC3)C2)ccc1Nc1ncc(C(F)(F)F)c(N2CCC[C@](C)(O)C2)n1 (stereo partly drawn) — scaled CLint (liver microsomes; 1 µM): 120 mL/min/kg
O=C(NCc1nc(-c2ccc(C(F)(F)F)cc2)cs1)[C@H]1CCCN(C(=O)CO[C@H]2CCCNC2)C1 — microsomal CLint (liver microsomes; 0.5 µM): 13 µL/min/mg
O=c1c2ccc(Oc3ccc(OC(F)(F)F)cc3)cc2[nH]c2cc(Cl)c(F)cc12 — microsomal CLint (liver microsomes; 1 µM; pH 7.4): 5.07 µL/min/mg
CNS(=O)(=O)c1ccc(Nc2ncc(C(F)(F)F)c(N3CCC[C@](C)(O)C3)n2)c(C)c1 — scaled CLint (liver microsomes; 1 µM): 29 mL/min/kg
O=c1c2ccc(OCc3ccc(OC(F)(F)F)cc3)cc2[nH]c2cc(Cl)cc(F)c12 — microsomal CLint (liver microsomes; 1 µM; pH 7.4): 14.9 µL/min/mg
COCC(=O)N1CCC[C@H](C(=O)NCc2nc(-c3ccccc3)cs2)C1 — scaled CLint (hepatocytes; 0.5 µM): 29 mL/min/kg
